Measurements collected from several papers.
Each line is one published result; the experiments were not run side by side.
Observed: cell growth or viability

C=CCn1c(-c2ccc([N+](=O)[O-])cc2)nc2ccc(C)cc21 — IC50 (MDA-MB-231; MTT): > 100 µM
C/C=C(/C)C(=O)OC[C@H]1[C@@H](Cc2ccc(C(F)(F)F)cc2)CO[C@@H]1c1ccc(OC)c(OC)c1 — IC50 (rat VSMC; resazurin; 48 h): 20.1 µM
COc1ccc(-c2cc(=O)c3c(OC)cc(OC)cc3o2)cc1 — IC50 (HS27; MTT; 24 h): > 200 µM
Nc1nc(Nc2ccc3c(c2)CC[C@@H](N2CCCC2)CC3)nn1-c1cc2c(nn1)-c1ccccc1CCC2 — IC50 (CMK; trypan blue; 72 h): 2.24 µM
COC(=O)CN=c1scc(-c2ccccc2)n1-c1ccccc1OC — IC50 (Panc 04.03; MTT; 72 h): 52.2 µM
Oc1c(I)cc(I)c2cccnc12 — IC50 (BEL-7404; MTT; 48 h): > 100 µM
COc1cc(C)c(-c2c(C)cc(OC)c3c(=O)cc(-c4ccc(N(C)C)cc4)oc23)c2oc(-c3ccc(N(C)C)cc3)cc(=O)c12 — IC50 (HS27; MTT): 180 µM
C#Cc1cccc(Nc2ncnc3cc(OCCOC)c(OCCOC)cc23)c1 — IC50 (A-375; MTT): 4.14 µM
COc1cc(C)c(-c2c(C)cc(OC)c3c(=O)cc(-c4ccccc4Br)oc23)c2oc(-c3ccccc3Br)cc(=O)c12 — IC50 (HS27; MTT; 24 h): > 200 µM
COC(=O)/C=C/C=C/c1ccc2c(c1)OCO2 — IC50 (MRC5; SRB): 250 µM
Cc1ccc2nc(-c3ccc(Cl)cc3)[nH]c2c1 — IC50 (MDA-MB-231; MTT; 48 h): 27.1 µM
COc1cc(C)cc2oc(-c3ccccc3)cc(=O)c12 — IC50 (HS27; MTT; 24 h): > 200 µM
COc1cccc(-c2nc3ccccc3[nH]2)c1 — IC50 (MDA-MB-231; MTT; 48 h): 25.5 µM
c1ccc(-c2ccccn2)nc1 — IC50 (BEL-7404; MTT; 48 h): > 50 µM
COc1cc(C)c(-c2c(C)cc(OC)c3c(=O)cc(-c4ccccc4)oc23)c2oc(-c3ccccc3)cc(=O)c12 — IC50 (HS27; MTT; 24 h): > 200 µM
COC(=O)CN=c1scc(-c2ccccc2)n1-c1ccc(C)cc1 — IC50 (SiHa; MTT; 72 h): 6.17 µM
c1cncc(-c2nc3ccccc3[nH]2)c1 — IC50 (MDA-MB-231; MTT; 48 h): > 100 µM
COC(=O)CN=c1scc(-c2ccccc2)n1-c1ccccc1 — IC50 (Panc 04.03; MTT; 72 h): > 100 µM
Cc1ccc2nc(-c3ccc(Cl)cc3Cl)[nH]c2c1 — IC50 (MDA-MB-231; MTT; 48 h): 27.5 µM
CCOc1cc(OCC)cc(C(=O)O[C@@H]2CN3Cc4c(cc5c(c4OC)OCO5)[C@@]24C=C[C@H](OC)C[C@@H]34)c1 — IC50 (MRC5; WST-1): > 10 µM
COc1cc(C)cc2oc(-c3ccc(N(C)C)cc3)cc(=O)c12 — IC50 (HS27; MTT; 24 h): 141 µM
Cc1ccc2nc(-c3ccco3)n(Cc3ccccc3)c2c1 — IC50 (MDA-MB-231; MTT): 60.5 µM
